These results are taken from ChEMBL document CHEMBL4725280, “Structural studies of triazole inhibitors with promising inhibitor effects against antibiotic resistance metallo-β-lactamases” (Bioorg Med Chem, 2020).

Values after ≈ are worked out from the molar mass of the structure shown. Active and inactive are the calls of the source. The rule behind the calls is not given here.

Assay [1] addresses Beta-lactamase VIM-2 (Pseudomonas aeruginosa) (UniProt Q9K2N0). As to the kind of experiment: Inhibition of Pseudomonas aeruginosa 3015473 beta lactamase VIM-2 transfected in negative Escherichia coli SNO3 cells assessed as substrate hydrolysis using nitrocefin as substrate at 250 uM incubated for 20 mins measured every 1 mins for 3 hrs by cell-based microplate spectrophotometry analysis relative to control. A digest of the protocol: (§1)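 E. coli SNO3 (β-lactamase-negative) carrying pET26b(+) with blaVIM-2, blaGIM-1 or blaNDM-1; overnight culture adjusted to OD600 1 in LB, inhibitor 250 µM final, IPTG 0.8 mM final, 37 °C 20 min with shaking to induce. Nitrocefin added (1.6 mM final, in 50 mM HEPES pH 7.2, 100 µM ZnCl2), A482 read each minute for 3 h; duplicates.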

A further assay deals with Klebsiella pneumoniae. As to the kind of experiment: Inhibition of Klebsiella pneumonia beta lactamase NDM1 transfected in negative Escherichia coli SNO3 cells assessed as substrate hydrolysis using nitrocefin as substrate at 250 uM incubated for 20 mins measured every 1 mins for 3 hrs by cell-based microplate spectrophotometry analysis relative to control. The method, boiled down: as §1

The target in another assay is GIM-1 protein (Pseudomonas aeruginosa, UniProt Q704V1). In words: Inhibition of beta lactamase GIM-1 in Pseudomonas aeruginosa in presence of nitrocefin as reporter substrate measured after 5 mins by microplate spectrophotometry analysis. The method, boiled down:
(§2)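 Purified recombinant enzyme (1 nM GIM-1 or NDM-1) in 50 mM HEPES pH 7.2, 100 µM ZnCl2, 400 µg/ml BSA, preincubated with inhibitor at 16 concentrations (0–250 µM) for 5 min at 25 °C. Reporter substrate added at 100 µM: nitrocefin for GIM-1 (A482), imipenem for NDM-1 (A300). Triplicates; IC50 from initial velocities by log[inhibitor]–response fit.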

The nature of assay [2]: Inhibition of beta lactamase NDM1 in Klebsiella pneumoniae in presence of imipenem as reporter substrate measured after 5 mins by microplate spectrophotometry analysis. A digest of the protocol: as §2
Assay [3] addresses GIM-1 protein (Pseudomonas aeruginosa) (UniProt Q704V1). In words: Inhibition of Pseudomonas aeruginosa beta lactamase GIM-1 transfected in negative Escherichia coli SNO3 cells assessed as substrate hydrolysis using nitrocefin as substrate at 250 uM incubated for 20 mins measured every 1 mins for 3 hrs by cell-based microplate spectrophotometry analysis relative to control. The method, boiled down: as §1

A further assay deals with Beta-lactamase VIM-2 (Pseudomonas aeruginosa, UniProt Q9K2N0). In words: Inhibition of beta lactamase VIM-2 in Pseudomonas aeruginosa 3015473 in presence of nitrocefin as reporter substrate measured after 5 mins by microplate spectrophotometry analysis. The method, boiled down:
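Purified VIM-2 at 1 nM in 50 mM HEPES pH 7.2 with 100 µM ZnCl2 and 400 µg/ml BSA, preincubated with inhibitor (sixteen concentrations, 0–250 µM) for 5 min at 25 °C. Then 100 µM nitrocefin was added and absorbance was followed at 482 nm. Points were run in triplicate, and IC50 was taken from initial velocities by log[inhibitor]–response fitting.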

For assay [4], the target named is Beta-lactamase VIM-2 (Pseudomonas aeruginosa) (UniProt Q9K2N0). In words: Synergistic Inhibition of beta lactamase VIM-2 in Pseudomonas aeruginosa K34-7 assessed colony formation by visual inspection in presence of 50 microM (5-((4-iodophenylsulfonamido)methyl)-1H-1,2,3-triazol-4-yl)methyl acetate incubated for 20 hrs by two-fold dilution method. A digest of the protocol: (§3)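 Broth microdilution in Mueller Hinton broth against clinical isolates (P. aeruginosa VIM-2, K. pneumoniae NDM-1, E. coli VIM-29). Meropenem 2-fold series 256–0.0625 µg/mL, with inhibitor at 50 or 125 µM final; 5% DMSO control. Inoculum from 0.5 McFarland suspension in 0.85% NaCl diluted in MH broth, CFU checked on MH agar. 37 °C for 20 h; MIC read visually.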

Assay [5] concerns the target Metallo-beta-lactamase type 2 (Klebsiella pneumoniae) (UniProt C7C422). In words: Synergistic Inhibition of beta lactamase NDM1 in Klebsiella pneumoniae K66-45 assessed colony formation by visual inspection in presence of 125 microM N-((4-((cyclohexylamino)methyl)-1H-1,2,3-triazol-5-yl)methyl)-4-iodobenzenesulfonamide incubated for 20 hrs by two-fold dilution method. The method, boiled down:
as §3

The subject of assay [6] is Escherichia coli. In words: Inhibition of beta lactamase VIM-29 in Escherichia coli 50639799 assessed colony formation by visual inspection incubated for 20 hrs by two-fold dilution method. The method, boiled down:
as §3

Assay [7] addresses Beta-lactamase VIM-2 (Pseudomonas aeruginosa) (UniProt Q9K2N0). As to the kind of experiment: Inhibition of beta lactamase VIM-2 in Pseudomonas aeruginosa K34-7 assessed colony formation by visual inspection incubated for 20 hrs by two-fold dilution method. The method, boiled down:
as §3

The test system of assay [8] is Escherichia coli. As to the kind of experiment: Synergistic Inhibition of beta lactamase VIM-29 in Escherichia coli 50639799 assessed colony formation by visual inspection in presence of 50 microM (5-((4-iodophenylsulfonamido)methyl)-1H-1,2,3-triazol-4-yl)methyl acetate incubated for 20 hrs by two-fold dilution method. The method, boiled down:
as §3

In assay [9] the target is Metallo-beta-lactamase type 2 (Klebsiella pneumoniae) (UniProt C7C422). In words: Inhibition of beta lactamase NDM1 in Klebsiella pneumoniae K66-45 assessed colony formation by visual inspection incubated for 20 hrs by two-fold dilution method. The method, boiled down: as §3
Assay [10] addresses Beta-lactamase VIM-2 (Pseudomonas aeruginosa) (UniProt Q9K2N0). As to the kind of experiment: Synergistic Inhibition of beta lactamase VIM-2 in Pseudomonas aeruginosa K34-7 assessed colony formation by visual inspection in presence of 125 microM N-((4-((cyclohexylamino)methyl)-1H-1,2,3-triazol-5-yl)methyl)-4-iodobenzenesulfonamide incubated for 20 hrs by two-fold dilution method. A digest of the protocol:
as §3

The subject of assay [11] is Escherichia coli. As to the kind of experiment: Synergistic Inhibition of beta lactamase VIM-29 in Escherichia coli 50639799 assessed colony formation by visual inspection in presence of 50 microM 2,5-Dichloro-N-((4-((cyclohexylamino)methyl)-1H-1,2,3-triazol-5-yl)methyl)benzenesulfonamide incubated for 20 hrs by two-fold dilution method. A digest of the protocol:
as §3

Assay [12] concerns the target Metallo-beta-lactamase type 2 (Klebsiella pneumoniae) (UniProt C7C422). As to the kind of experiment: Synergistic Inhibition of beta lactamase NDM1 in Klebsiella pneumoniae K66-45 assessed colony formation by visual inspection in presence of 125 microM N-((4-((adamantylamino)methyl)-1H-1,2,3-triazol-5-yl)methyl)-4-iodobenzenesulfonamide incubated for 20 hrs by two-fold dilution method. The method, boiled down: as §3

Assay [13] has as its target Beta-lactamase VIM-2 (Pseudomonas aeruginosa) (UniProt Q9K2N0). As to the kind of experiment: Synergistic Inhibition of beta lactamase VIM-2 in Pseudomonas aeruginosa K34-7 assessed colony formation by visual inspection in presence of 125 microM N-((4-((adamantylamino)methyl)-1H-1,2,3-triazol-5-yl)methyl)-4-iodobenzenesulfonamide incubated for 20 hrs by two-fold dilution method. A digest of the protocol: as §3

Assay [14] deals with Metallo-beta-lactamase type 2 (Klebsiella pneumoniae) (UniProt C7C422). As to the kind of experiment: Synergistic Inhibition of beta lactamase NDM1 in Klebsiella pneumoniae K66-45 assessed colony formation by visual inspection in presence of 50 microM (5-((4-iodophenylsulfonamido)methyl)-1H-1,2,3-triazol-4-yl)methyl acetate incubated for 20 hrs by two-fold dilution method. The method, boiled down:
as §3

Assay [15] has the same target. As to the kind of experiment: Synergistic Inhibition of beta lactamase NDM1 in Klebsiella pneumoniae K66-45 assessed colony formation by visual inspection in presence of 50 microM 2,5-Dichloro-N-((4-((cyclohexylamino)methyl)-1H-1,2,3-triazol-5-yl)methyl)benzenesulfonamide incubated for 20 hrs by two-fold dilution method. A digest of the protocol: as §3
Assay [16] has as its target Beta-lactamase VIM-2 (Pseudomonas aeruginosa) (UniProt Q9K2N0). In words: Synergistic Inhibition of beta lactamase VIM-2 in Pseudomonas aeruginosa K34-7 assessed colony formation by visual inspection in presence of 50 microM 2,5-Dichloro-N-((4-((cyclohexylamino)methyl)-1H-1,2,3-triazol-5-yl)methyl)benzenesulfonamide incubated for 20 hrs by two-fold dilution method. A digest of the protocol:
as §3

Chain of GIM-1 protein (Pseudomonas aeruginosa) (Q704V1 as listed by the source): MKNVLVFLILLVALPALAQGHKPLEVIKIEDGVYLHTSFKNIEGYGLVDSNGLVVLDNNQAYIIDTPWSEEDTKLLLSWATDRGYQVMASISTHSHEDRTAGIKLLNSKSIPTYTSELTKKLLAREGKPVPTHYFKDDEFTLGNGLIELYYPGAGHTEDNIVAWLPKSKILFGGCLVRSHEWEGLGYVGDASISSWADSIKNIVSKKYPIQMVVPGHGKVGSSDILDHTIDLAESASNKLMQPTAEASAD
Chain of GIM-1 protein (Q704V1 whole entry): as the sequence (Q704V1 as listed by the source) above
Chain of Metallo-beta-lactamase type 2 (Klebsiella pneumoniae) (C7C422 whole entry): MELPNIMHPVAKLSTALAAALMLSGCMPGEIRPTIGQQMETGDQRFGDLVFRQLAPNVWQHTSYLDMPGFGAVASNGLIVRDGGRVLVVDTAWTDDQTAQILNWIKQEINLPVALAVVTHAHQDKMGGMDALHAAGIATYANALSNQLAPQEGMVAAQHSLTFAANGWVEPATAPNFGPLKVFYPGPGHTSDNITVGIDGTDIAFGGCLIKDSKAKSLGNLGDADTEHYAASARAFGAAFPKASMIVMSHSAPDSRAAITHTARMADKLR

For `O=S(=O)(NCc1[nH]nnc1CNC(c1ccccc1)(c1ccccc1)c1ccccc1)c1ccc(I)cc1`, the inhibition – broadly, the percentage by which the read-out fell short of the control – in [1] turned out to be 19%; in assay [3], 3%. In addition, the inhibition result with Klebsiella pneumoniae was “inactive”. In addition, the IC50 (usually the concentration that inhibits the measured activity by half) at GIM-1 protein (read-out: IC50) was 353 µM; in assay [2] (read-out: IC50), 81 µM; on Beta-lactamase VIM-2 (read-out: IC50), > 250 µM.

As to `O=S(=O)(NCc1[nH]nnc1CNC1CCCCC1)c1ccc(I)cc1`, the inhibition in [1] was determined as 95%; in assay [3], 3%. Also, the inhibition entry in the assay with Klebsiella pneumoniae was “inactive”. Besides, the IC50 on GIM-1 protein (read-out: IC50) is 69 µM; in [2] (read-out: IC50), 148 µM; on Beta-lactamase VIM-2 (read-out: IC50) it was 0.067 µM.

Consider `Cc1ccc(S(=O)(=O)NCc2[nH]nnc2CNC2CCCCC2)cc1`, for which the inhibition in assay [1] is 82%; in assay [3], 2.3%. Further, the inhibition result in the assay with Klebsiella pneumoniae is “inactive”. In addition, the IC50 entry on GIM-1 protein is “Not Active”; in [2] (read-out: IC50) it was 144 µM; on Beta-lactamase VIM-2 (read-out: IC50), 1.5 µM.

For `O=S(=O)(NCc1[nH]nnc1CNCc1ccccc1)c1ccc(I)cc1`, the IC50 entry at Beta-lactamase VIM-2 is given as “Nd(Insoluble)”.

With `COc1ccc(CSCc2nn[nH]c2CNS(=O)(=O)c2ccc(I)cc2)cc1`, the inhibition in assay [1] was determined as 45%; in the assay with Klebsiella pneumoniae, 34%; in assay [3] it was 33%. Also, the IC50 is 227 µM on GIM-1 protein (read-out: IC50) and 21 µM at Beta-lactamase VIM-2 (read-out: IC50).

Take `Cc1ccc(S(=O)(=O)NCc2[nH]nnc2COC(C)(C)C)cc1`: the inhibition amounted to 60% in assay [1] and 4.5% in [3]. In addition, in the assay on Klebsiella pneumoniae, the inhibition result is “inactive”. In addition, the IC50 on GIM-1 protein (read-out: IC50) is 128 µM; in assay [2] (read-out: IC50), 142 µM; at Beta-lactamase VIM-2 (read-out: IC50) it was 7.2 µM.

Take `O=S(=O)(NCc1[nH]nnc1CNC1CCCCC1)c1cc(Cl)ccc1Cl`: the figures for the inhibition in assay [1] and in assay [3] were 94% and 7%, respectively. In the assay with Klebsiella pneumoniae, the inhibition result was “inactive”. Moreover, the 50% inhibitory concentration (IC50) result at GIM-1 protein was “Not Active”; in assay [2] (read-out: IC50) it was 98 µM; at Beta-lactamase VIM-2 (read-out: IC50), 0.23 µM.

`COCc1nn[nH]c1CNS(=O)(=O)c1ccc(I)cc1`: the inhibition in [1] was 51%; in assay [3] it was 11%. Besides, in the assay with Klebsiella pneumoniae, the inhibition result is “inactive”. In addition, the results for the IC50 (on GIM-1 protein (read-out: IC50); in assay [2]; on Beta-lactamase VIM-2 (read-out: IC50)) were 169 µM, “Not Active” and 15 µM, respectively.

As to `NCc1nn[nH]c1CNS(=O)(=O)c1ccccc1`, the inhibition in [1] amounted to 29%. Also, the inhibition entry (in the assay with Klebsiella pneumoniae; in [3]) was “inactive” in each case. Moreover, the IC50 entry at GIM-1 protein was “Not Active”; in assay [2], “Not Active”; at Beta-lactamase VIM-2 (read-out: IC50), 23 µM.

In the case of `C[C@@H](O)[C@H]1C(=O)N2C(C(=O)O)=C(S[C@@H]3CN[C@H](C(=O)N(C)C)C3)[C@H](C)[C@H]12`, the MIC worked out at 1 µg/mL in [4]; 64 µg/mL in [5]; 16 µg/mL (≈ 41.7 µM) against Escherichia coli [6]; 64 µg/mL (≈ 167 µM) in assay [7]; 1 µg/mL in the assay with Escherichia coli [8]; 32 µg/mL (≈ 83.4 µM) in [9]. For the same compound, the MIC in [10] was 8 µg/mL; with Escherichia coli [11], 16 µg/mL; in [12], 32 µg/mL; in assay [13], 16 µg/mL; in [14] it was 64 µg/mL; in [15], 32 µg/mL. Besides, the MIC in assay [16] was determined as 8 µg/mL.

In the case of `CC(C)OCc1nn[nH]c1CNS(=O)(=O)c1ccc(I)cc1`, the inhibition is 85% in [1] and 11% in assay [3]. Further, in the assay on Klebsiella pneumoniae, the inhibition entry was “inactive”. Further, the IC50 is 193 µM on GIM-1 protein (read-out: IC50), “Not Active” in assay [2] and 0.53 µM on Beta-lactamase VIM-2 (read-out: IC50).

`O=S(=O)(NCc1[nH]nnc1CNC12CC3CC(CC(C3)C1)C2)c1cc(Cl)ccc1Cl`: the inhibition entry (in [1]; with Klebsiella pneumoniae) was “inactive” each time. Moreover, the IC50 entry at GIM-1 protein is “Nd(Insoluble)”; on Beta-lactamase VIM-2 (read-out: IC50) it was 0.12 µM. The inhibition in [3] is 21%.

For the compound `CC(=O)OCc1nn[nH]c1CNS(=O)(=O)c1ccc(I)cc1`, the IC50 on GIM-1 protein (read-out: IC50) was 48 µM; in assay [2] (read-out: IC50) it was 231 µM; at Beta-lactamase VIM-2 (read-out: IC50) it was 23 µM.

With `Cc1ccc(S(=O)(=O)NCc2[nH]nnc2CNC23CC4CC(CC(C4)C2)C3)cc1`, the inhibition in assay [1] worked out at 84%. In addition, the inhibition result (in the assay with Klebsiella pneumoniae; in assay [3]) was “inactive” throughout. Also, the IC50 stood at 83 µM on GIM-1 protein (read-out: IC50) and 2.3 µM at Beta-lactamase VIM-2 (read-out: IC50).

Regarding `O=S(=O)(NCc1[nH]nnc1CNC12CC3CC(CC(C3)C1)C2)c1ccc(I)cc1`, the inhibition in [1] was found to be 96%; with Klebsiella pneumoniae, 17%; in [3] it was 22%. Further, the IC50 on GIM-1 protein (read-out: IC50) was 18 µM; at Beta-lactamase VIM-2 (read-out: IC50), 0.16 µM.
